# Test results published in ChEMBL document CHEMBL1124553, “Brain-specific chemical delivery systems for beta-lactam antibiotics. In vitro and in vivo studies of some dihydropyridine and dihydroisoquinoline derivatives of benzylpenicillin in rats” (J Med Chem, 1989).
# Columns and labels:
# [1] = Half-life for disappearance of compound from rat 10% brain homogenate; type: ADME
# Procedure, shortened: (§1)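 Freshly collected whole blood, or 10% w/v brain homogenate in pH 7.4 phosphate buffer (ionic strength 0.15), was prewarmed to 37 °C. Compound was spiked from an 8 mM DMSO stock to 40 µM final. Timed samples were quenched in 8% DMSO/acetonitrile, centrifuged, filtered and analyzed by reversed-phase C8 HPLC with UV detection. K came from linear regression of log peak height versus time, with t1/2 derived from it. Values are mean ± SE of three determinations in different animal samples.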
# [2] = Half-life for disappearance of compound from rat whole blood; type: ADME, organism-based; procedure, shortened: as §1
# [3] = Pseudo first-order rate constant (K) for disappearance of compound from rat whole blood; type: ADME, tissue-based
# Procedure, shortened: (§2)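 Freshly collected whole blood (rat trunk blood; rabbit) or 10% w/v brain homogenate made in pH 7.4 phosphate buffer (μ = 0.15), prewarmed to 37 °C. Compound added from 8 mM DMSO stock to a final 40 μM. Timed 0.3 mL samples were quenched in 8% DMSO/acetonitrile, centrifuged, filtered and analysed by reversed-phase C8 HPLC-UV. K came from linear regression of log peak height versus time; n=3 animal samples.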
# Rattus norvegicus [4] = organism: Rattus norvegicus; assay: Pseudo first-order rate constant (K) for disappearance of compound from rat 10% brain homogenate; type: ADME; procedure, shortened: as §2
# Canis familiaris = organism: Canis familiaris; assay: Pseudo first-order rate constant (K) for disappearance of compound from dog whole blood; type: ADME, organism-based, Canis lupus familiaris; procedure, shortened: as §1
# [5] = Half-life for disappearance of compound from dog whole blood; type: ADME, organism-based, Canis lupus familiaris; procedure, shortened: as §1
# Rattus norvegicus [6] = assay: Concentration of compound in rat blood after intravenous injection of 20 mg/kg benzyl-penicillin after 10 min; type: functional, organism-based; set-up: dose 20 mg/kg
# Procedure, shortened: (§3)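 Male Sprague-Dawley rats (200-250 g), conscious, received 60 µmol/kg (equimolar to 20 mg/kg benzylpenicillin) by tail-vein injection. Benzylpenicillin K was given in water/ethanol/propylene glycol, and the delivery systems in ethanol:propylene glycol 7:3, at 20 mg/mL. Rats were decapitated at set times (4-6 per point), with trunk blood heparinized and brain, kidney, liver and lung frozen. Benzylpenicillin was measured by disk microbioassay (Bacillus subtilis ATCC 6633) after >5-volume sterile-water dilution or homogenization, against matrix calibration curves; assay limit 0.05 µg/mL.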
# Rattus norvegicus [7] = assay: Concentration of compound in rat blood after intravenous injection of 20 mg/kg benzyl-penicillin after 3 min; type: functional, organism-based; set-up: dose 20 mg/kg; procedure, shortened: as §3
# Rattus norvegicus [8] = assay: Concentration of compound in rat blood after intravenous injection of 20 mg/kg benzyl-penicillin after 1 min; type: functional, organism-based; set-up: dose 20 mg/kg; procedure, shortened: as §3
# Rattus norvegicus [9] = assay: Concentration of compound in rat brain after intravenous injection of 20 mg/kg benzyl-penicillin after 1 min; type: functional, organism-based; set-up: dose 20 mg/kg; procedure, shortened: as §3
# Rattus norvegicus [10] = assay: Concentration of compound in rat blood after intravenous injection of 20 mg/kg benzyl-penicillin after 5 min; type: functional, organism-based; set-up: dose 20 mg/kg; procedure, shortened: as §3
# Rattus norvegicus [11] = assay: Concentration of compound in rat brain after intravenous injection of 20 mg/kg benzyl-penicillin after 3 min; type: functional, organism-based; set-up: dose 20 mg/kg; procedure, shortened: as §3
# Rattus norvegicus [12] = assay: Concentration of compound in rat blood after intravenous injection of 20 mg/kg benzyl-penicillin after 20 min; type: functional, organism-based; set-up: dose 20 mg/kg; procedure, shortened: as §3
# Oryctolagus cuniculus [13] = organism: Oryctolagus cuniculus; assay: Pseudo first-order rate constant (K) for disappearance of compound from rabbit 10% brain homogenate; type: ADME; procedure, shortened: as §2
# [14] = Half-life for disappearance of compound from rabbit whole blood; type: ADME, organism-based, Oryctolagus cuniculus; procedure, shortened: as §1
# Homo sapiens = organism: Homo sapiens; assay: Pseudo first-order rate constant (K) for disappearance of compound from human whole blood; type: ADME, organism-based; procedure, shortened: as §1
# [15] = Half-life for disappearance of compound from rabbit 10% brain homogenate; type: ADME, Oryctolagus cuniculus; procedure, shortened: as §1
# [16] = Half-life for disappearance of compound from human whole blood; type: ADME, organism-based; procedure, shortened: as §1
# Oryctolagus cuniculus [17] = organism: Oryctolagus cuniculus; assay: Pseudo first-order rate constant (K) for disappearance of compound from rabbit whole blood; type: ADME, organism-based; procedure, shortened: as §2
# Rattus norvegicus [18] = assay: Concentration of compound in rat kidney after intravenous injection of 20 mg/kg benzyl-penicillin after 20 min; type: functional, organism-based; set-up: dose 20 mg/kg; procedure, shortened: as §3
# Rattus norvegicus [19] = assay: Concentration of compound in rat blood after intravenous injection of 20 mg/kg benzyl-penicillin after 60 min; type: functional, organism-based; set-up: dose 20 mg/kg; procedure, shortened: as §3
# Rattus norvegicus [20] = assay: Concentration of compound in rat kidney after intravenous injection of 20 mg/kg benzyl-penicillin after 40 min; type: functional, organism-based; set-up: dose 20 mg/kg; procedure, shortened: as §3
# Rattus norvegicus [21] = assay: Concentration of compound in rat kidney after intravenous injection of 20 mg/kg benzyl-penicillin after 10 min; type: functional, organism-based; set-up: dose 20 mg/kg; procedure, shortened: as §3
# Rattus norvegicus [22] = assay: Concentration of compound in rat liver after intravenous injection of 20 mg/kg benzyl-penicillin after 40 min; type: functional, organism-based; set-up: dose 20 mg/kg; procedure, shortened: as §3
# Rattus norvegicus [23] = assay: Concentration of compound in rat blood after intravenous injection of 20 mg/kg benzyl-penicillin after 40 min; type: functional, organism-based; set-up: dose 20 mg/kg; procedure, shortened: as §3
# Rattus norvegicus [24] = assay: Concentration of compound in rat brain after intravenous injection of 20 mg/kg benzyl-penicillin after 10 min; type: functional, organism-based; set-up: dose 20 mg/kg; procedure, shortened: as §3
# Rattus norvegicus [25] = assay: Concentration of compound in rat liver after intravenous injection of 20 mg/kg benzyl-penicillin after 3 min; type: functional, organism-based; set-up: dose 20 mg/kg; procedure, shortened: as §3
# Rattus norvegicus [26] = assay: Concentration of compound in rat liver after intravenous injection of 20 mg/kg benzyl-penicillin after 60 min; type: functional, organism-based; set-up: dose 20 mg/kg; procedure, shortened: as §3
# Rattus norvegicus [27] = assay: Concentration of compound in rat liver after intravenous injection of 20 mg/kg benzyl-penicillin after 10 min; type: functional, organism-based; set-up: dose 20 mg/kg; procedure, shortened: as §3
# Rattus norvegicus [28] = assay: Concentration of compound in rat lung after intravenous injection of 20 mg/kg benzyl-penicillin after 1 min; type: functional, organism-based; set-up: dose 20 mg/kg; procedure, shortened: as §3
# Rattus norvegicus [29] = assay: Concentration of compound in rat lung after intravenous injection of 20 mg/kg benzyl-penicillin after 3 min; type: functional, organism-based; set-up: dose 20 mg/kg; procedure, shortened: as §3
# Rattus norvegicus [30] = assay: Concentration of compound in rat lung after intravenous injection of 20 mg/kg benzyl-penicillin after 60 min; type: functional, organism-based; set-up: dose 20 mg/kg; procedure, shortened: as §3
# Rattus norvegicus [31] = assay: Concentration of compound in rat kidney after intravenous injection of 20 mg/kg benzyl-penicillin after 60 min; type: functional, organism-based; set-up: dose 20 mg/kg; procedure, shortened: as §3
# Rattus norvegicus [32] = assay: Concentration of compound in rat lung after intravenous injection of 20 mg/kg benzyl-penicillin after 20 min; type: functional, organism-based; set-up: dose 20 mg/kg; procedure, shortened: as §3
# Rattus norvegicus [33] = assay: Concentration of compound in rat lung after intravenous injection of 20 mg/kg benzyl-penicillin after 5 min; type: functional, organism-based; set-up: dose 20 mg/kg; procedure, shortened: as §3
# Rattus norvegicus [34] = assay: Concentration of compound in rat brain after intravenous injection of 20 mg/kg benzyl-penicillin after 5 min; type: functional, organism-based; set-up: dose 20 mg/kg; procedure, shortened: as §3
# Rattus norvegicus [35] = assay: Concentration of compound in rat kidney after intravenous injection of 20 mg/kg benzyl-penicillin after 1 min; type: functional, organism-based; set-up: dose 20 mg/kg; procedure, shortened: as §3
# Rattus norvegicus [36] = assay: Concentration of compound in rat kidney after intravenous injection of 20 mg/kg benzyl-penicillin after 5 min; type: functional, organism-based; set-up: dose 20 mg/kg; procedure, shortened: as §3
# Rattus norvegicus [37] = assay: Concentration of compound in rat lung after intravenous injection of 20 mg/kg benzyl-penicillin after 40 min; type: functional, organism-based; set-up: dose 20 mg/kg; procedure, shortened: as §3
# Rattus norvegicus [38] = assay: Concentration of compound in rat kidney after intravenous injection of 20 mg/kg benzyl-penicillin after 3 min; type: functional, organism-based; set-up: dose 20 mg/kg; procedure, shortened: as §3
# Rattus norvegicus [39] = assay: Concentration of compound in rat lung after intravenous injection of 20 mg/kg benzyl-penicillin after 10 min; type: functional, organism-based; set-up: dose 20 mg/kg; procedure, shortened: as §3
# Rattus norvegicus [40] = assay: Concentration of compound in rat liver after intravenous injection of 20 mg/kg benzyl-penicillin after 20 min; type: functional, organism-based; set-up: dose 20 mg/kg; procedure, shortened: as §3
# Rattus norvegicus [41] = assay: Concentration of compound in rat liver after intravenous injection of 20 mg/kg benzyl-penicillin after 1 min; type: functional, organism-based; set-up: dose 20 mg/kg; procedure, shortened: as §3
# Rattus norvegicus [42] = assay: Concentration of compound in rat liver after intravenous injection of 20 mg/kg benzyl-penicillin after 5 min; type: functional, organism-based; set-up: dose 20 mg/kg; procedure, shortened: as §3
structure (smiles),measurement,setting,value
C[n+]1cc(C(=O)NCCOC(=O)C2N3C(=O)C(NC(=O)Cc4ccccc4)C3SC2(C)C)c2ccccc2c1.[I-] (stereo unspecified),half-life,[1],73.4 min
same,half-life,[2],6 min
same,K,[3],0.115 min⁻¹
same,K,Rattus norvegicus [4],0.01 min⁻¹
same,K,Canis familiaris,0.051 min⁻¹
same,half-life,[5],13.5 min
CN1C=c2ccccc2=C(C(=O)NCCOC(=O)C2N3C(=O)C(NC(=O)Cc4ccccc4)C3SC2(C)C)C1 (stereo unspecified),half-life,[1],28.3 min
same,Concentration,Rattus norvegicus [6],1.2 µg/mL
same,half-life,[2],0.6 min
same,Concentration,Rattus norvegicus [7],3 µg/mL
same,K,[3],1.083 min⁻¹
same,Concentration,Rattus norvegicus [8],6.6 µg/mL
same,K,Rattus norvegicus [4],0.025 min⁻¹
same,Concentration,Rattus norvegicus [9],0.2 µg/mL
same,Concentration,Rattus norvegicus [10],2.5 µg/mL
same,K,Canis familiaris,0.062 min⁻¹
same,Concentration,Rattus norvegicus [11],0.2 µg/mL
same,half-life,[5],11.4 min
same,Concentration,Rattus norvegicus [12],0.2 µg/mL
CN1C=CCC(C(=O)OCOC(=O)C2N3C(=O)C(NC(=O)Cc4ccccc4)C3SC2(C)C)=C1 (stereo unspecified),half-life,[1],0.6 min
same,K,Oryctolagus cuniculus [13],0.166 min⁻¹
same,half-life,[14],0.8 min
same,K,Rattus norvegicus [4],1.357 min⁻¹
same,K,Homo sapiens,0.045 min⁻¹
same,K,Canis familiaris,0.213 min⁻¹
same,half-life,[15],4.3 min
same,half-life,[5],3.6 min
same,half-life,[16],15.9 min
same,K,Oryctolagus cuniculus [17],0.949 min⁻¹
CC1(C)S[C@@H]2[C@H](NC(=O)Cc3ccccc3)C(=O)N2[C@H]1C(=O)O,Concentration,Rattus norvegicus [18],20.8 µg/mL
same,Concentration,Rattus norvegicus [6],8.5 µg/mL
same,Concentration,Rattus norvegicus [19],0.4 µg/mL
same,Concentration,Rattus norvegicus [20],6.2 µg/mL
same,Concentration,Rattus norvegicus [21],27.6 µg/mL
same,Concentration,Rattus norvegicus [22],2.9 µg/mL
same,Concentration,Rattus norvegicus [23],1.3 µg/mL
same,Concentration,Rattus norvegicus [24],0.3 µg/mL
same,Concentration,Rattus norvegicus [25],38.9 µg/mL
same,Concentration,Rattus norvegicus [26],0.7 µg/mL
same,Concentration,Rattus norvegicus [27],17.7 µg/mL
same,Concentration,Rattus norvegicus [28],52.5 µg/mL
same,Concentration,Rattus norvegicus [29],30.3 µg/mL
same,Concentration,Rattus norvegicus [7],25.2 µg/mL
same,Concentration,Rattus norvegicus [30],0.7 µg/mL
same,Concentration,Rattus norvegicus [31],1.1 µg/mL
same,Concentration,Rattus norvegicus [8],64.6 µg/mL
same,Concentration,Rattus norvegicus [32],2.3 µg/mL
same,Concentration,Rattus norvegicus [33],22.4 µg/mL
same,Concentration,Rattus norvegicus [9],2.7 µg/mL
same,Concentration,Rattus norvegicus [10],22.8 µg/mL
same,Concentration,Rattus norvegicus [34],0.9 µg/mL
same,Concentration,Rattus norvegicus [11],1.3 µg/mL
same,Concentration,Rattus norvegicus [35],33.6 µg/mL
same,Concentration,Rattus norvegicus [36],88.5 µg/mL
same,Concentration,Rattus norvegicus [37],1.4 µg/mL
same,Concentration,Rattus norvegicus [38],120 µg/mL
same,Concentration,Rattus norvegicus [39],9.5 µg/mL
same,Concentration,Rattus norvegicus [40],7.5 µg/mL
same,Concentration,Rattus norvegicus [41],15.1 µg/mL
same,Concentration,Rattus norvegicus [42],30.7 µg/mL
same,Concentration,Rattus norvegicus [12],2.8 µg/mL
